In ChEMBL document CHEMBL3098107, “Synthesis of novel 2-cyano substituted glycyrrhetinic acid derivatives as inhibitors of cancer cells growth and NO production in LPS-activated J-774 cells” (Bioorg Med Chem, 2014):

Tests used:
J774 [1] = assay: Antiinflammatory activity in mouse J774 cells assessed as inhibition of LPS-induced NO production after 24 hrs by Griess method; assay type: functional, cell-based; conditions: J774, 24 h
J774 [2] = assay: Cytotoxicity against mouse J774 cells assessed as cell survival after 24 hrs by MTT assay; assay type: cell-based; conditions: J774, 24 h
Procedure, shortened: (§1)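 Cells in log phase, in DMEM with 10% heat-inactivated FBS, seeded in triplicate. After 24 h adherence, they were exposed to graded doses for 24 h, then to MTT for 3 h. Formazan was dissolved in DMSO and read at 570 nm. IC50 is the concentration giving 50% survival. Three independent experiments, mean ± SEM.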

[3] = Solubility of the compound in DMSO; assay type: physicochemical
J774 [4] = assay: Selectivity index, ratio of IC50 for mouse J774 cells to IC50 for human KB-3-1 cells; assay type: functional
Procedure, shortened: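 SI is the IC50 from the J-774 MTT assay divided by the IC50 from the KB-3-1 MTT assay, with both IC50 values from the 24 h assays.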

[5] = Cytotoxicity against human KB-3-1 cells assessed as cell survival after 24 hrs by MTT assay; assay type: functional, cell-based; conditions: KB 3-1, 24 h; procedure, shortened: as §1

SMILES: COC(=O)[C@]1(C)C=C2C3=CC(=O)[C@@H]4[C@@]5(C)CC[C@H](O)C(C)(C)[C@@H]5CC[C@@]4(C)[C@]3(C)CC[C@@]2(C)CC1
- IC50 (J774 [1]): > 100 µM
- IC50 (J774 [2]): > 100 µM

SMILES: COC(=O)[C@@]1(C)CC[C@]2(C)CC[C@]3(C)C(=CC[C@@H]4[C@@]5(C)CCC(=O)C(C)(C)[C@@H]5CC[C@]43C)[C@@H]2C1
- solubility [3]: Insoluble

SMILES: COC(=O)[C@]1(C)C=C2C3=CC(=O)[C@@H]4[C@@]5(C)C/C(=C/O)C(=O)C(C)(C)[C@@H]5CC[C@@]4(C)[C@]3(C)CC[C@@]2(C)CC1
- IC50 (J774 [1]): 14.5 µM
- IC50 (J774 [2]): 13.4 µM

SMILES: COC(=O)[C@@]1(C)CC[C@]2(C)CC[C@]3(C)[C@H](C(=O)C[C@@H]4[C@@]5(C)C=C(C#N)C(=O)C(C)(C)[C@@H]5CC[C@]43C)[C@@H]2C1
- IC50 (J774 [1]): 2.8 µM
- Ratio IC50 (J774 [4]): >18.2
- IC50 [5]: 5.5 µM
- IC50 (J774 [2]): > 100 µM

SMILES: COC(=O)[C@@]1(C)CC[C@]2(C)CC[C@]3(C)C(=CC[C@@H]4[C@@]5(C)CC(C#N)=C(O)C(C)(C)[C@@H]5CC[C@]43C)[C@@H]2C1
- IC50 (J774 [1]): 8 µM
- Ratio IC50 (J774 [4]): >1.3
- IC50 [5]: 80 µM
- IC50 (J774 [2]): > 100 µM

SMILES: COC(=O)[C@@]1(C)CC[C@]2(C)CC[C@]3(C)[C@H](C(=O)C[C@@H]4[C@@]5(C)CCC(=O)C(C)(C)[C@@H]5CC[C@]43C)[C@@H]2C1
- IC50 (J774 [1]): 23.4 µM
- Ratio IC50 (J774 [4]): >3.9
- IC50 [5]: 25.2 µM
- IC50 (J774 [2]): > 100 µM

SMILES: COC(=O)[C@@]1(C)CC[C@]2(C)CC[C@]3(C)C(=CC[C@@H]4[C@@]5(C)C/C(=C\O)C(=O)C(C)(C)[C@@H]5CC[C@]43C)[C@@H]2C1
- IC50 (J774 [1]): 10.5 µM
- Ratio IC50 (J774 [4]): >2.5
- IC50 [5]: 40 µM
- IC50 (J774 [2]): > 100 µM

SMILES: COC(=O)[C@@]1(C)CC[C@]2(C)CC[C@]3(C)C(=CC(=O)[C@@H]4[C@@]5(C)C=C(C#N)C(=O)C(C)(C)[C@@H]5CC[C@]43C)[C@@H]2C1
- IC50 (J774 [1]): 2 µM
- Ratio IC50 (J774 [4]): >5
- IC50 [5]: 20 µM
- IC50 (J774 [2]): > 100 µM

SMILES: COC(=O)[C@]1(C)C=C2C3=CC(=O)[C@@H]4[C@@]5(C)CCC(=O)C(C)(C)[C@@H]5CC[C@@]4(C)[C@]3(C)CC[C@@]2(C)CC1
- IC50 (J774 [1]): 16.3 µM
- IC50 (J774 [2]): 20.1 µM

SMILES: COC(=O)[C@@]1(C)CC[C@]2(C)CC[C@]3(C)C(=CC[C@@H]4[C@@]5(C)Cc6cnoc6C(C)(C)[C@@H]5CC[C@]43C)[C@@H]2C1
- IC50 (J774 [1]): 12.4 µM
- IC50 [5]: > 100 µM
- IC50 (J774 [2]): > 100 µM

SMILES: COc1ccc2c(c1)c(CC(=O)O)c(C)n2C(=O)c1ccc(Cl)cc1 [INDOMETHACIN]
- IC50 (J774 [1]): 29.6 µM
- IC50 (J774 [2]): > 100 µM

SMILES: COC(=O)[C@@]1(C)CC[C@]2(C)CC[C@]3(C)C(=CC(=O)[C@@H]4[C@@]5(C)CC[C@H](O)C(C)(C)[C@@H]5CC[C@]43C)[C@@H]2C1
- IC50 (J774 [1]): > 100 µM
- IC50 [5]: > 100 µM
- IC50 (J774 [2]): > 100 µM

SMILES: COC(=O)[C@@]1(C)CC[C@]2(C)CC[C@]3(C)[C@H](C(=O)C[C@@H]4[C@@]5(C)CC[C@H](O)C(C)(C)[C@@H]5CC[C@]43C)[C@@H]2C1
- IC50 (J774 [1]): 59.4 µM
- Ratio IC50 (J774 [4]): 8.3
- IC50 [5]: 6.8 µM
- IC50 (J774 [2]): 56.1 µM

SMILES: COC(=O)[C@@]1(C)CC[C@]2(C)CC[C@]3(C)[C@H](C(=O)C=C4[C@@]5(C)C=C(C#N)C(=O)C(C)(C)[C@@H]5CC[C@]43C)[C@@H]2C1
- IC50 (J774 [1]): 0.11 µM
- Ratio IC50 (J774 [4]): 11
- IC50 [5]: 0.3 µM
- IC50 (J774 [2]): 3.32 µM

SMILES: COC(=O)[C@]1(C)C=C2C3=CC(=O)[C@@H]4[C@@]5(C)C=C(C#N)C(=O)C(C)(C)[C@@H]5CC[C@@]4(C)[C@]3(C)CC[C@@]2(C)CC1
- IC50 (J774 [1]): 5.6 µM
- Ratio IC50 (J774 [4]): 1.8
- IC50 [5]: 4 µM
- IC50 (J774 [2]): 7 µM

SMILES: COC(=O)[C@@]1(C)CC[C@]2(C)CC[C@]3(C)C(=CC[C@@H]4[C@@]5(C)C=C(C#N)C(=O)C(C)(C)[C@@H]5CC[C@]43C)[C@@H]2C1
- solubility [3]: Insoluble

SMILES: COC(=O)[C@@]1(C)CC[C@]2(C)CC[C@]3(C)C(=CC[C@@H]4[C@@]5(C)CC[C@H](O)C(C)(C)[C@@H]5CC[C@]43C)[C@@H]2C1
- solubility [3]: Insoluble
